The nature of assay [1]: In vitro inhibition of collagen induced aggregation of human plateles and the ratio of ED33 to EC50 was reported. Format: functional. An outline of the steps: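 Ratio of oral ED33 (male Sprague-Dawley rats, 3 per dose, blood taken 1 h post-dose, collagen-triggered aggregation) to in vitro EC50 (human citrated platelet-rich plasma, 10 min room-temperature preincubation in 1% Me2SO, collagen 0.02 mg/mL final, regression-derived).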

The species entered for assay [2] is Homo sapiens. As to the kind of experiment: In vitro inhibition of collagen-induced human platelet aggregation. The assay is classed as functional, organism-based. Conditions: Homo sapiens; read-out: EC50. An outline of the steps:
(§1)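 Human venous blood citrated with 10% v/v sodium citrate (3.8%); platelet-rich plasma spun at 300g, 10 min, 4 °C, used within 2 h. Compound in Me2SO (1% final) preincubated 10 min at room temperature; aggregation triggered by collagen 0.02 mg/mL final or ADP 0.85 μg/mL final; maximum rate read in Born aggregometer. EC50 from log dose–effect regression with 95% confidence limits.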

Assay [3] concerns Rattus norvegicus. As to the kind of experiment: In vitro hypotensive activity in anesthetized rats after intraperitoneal administration. Format: functional. The note with it: ip, in the assay text read “In vivo” for “In vitro”. An outline of the steps:
(§2)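 Male Sprague-Dawley rats, 230-280 g, urethane-anesthetized (ip); carotid arterial pressure recorded continuously by pressure transducer. Compounds given ip at 2 mL/kg. ED20, dose lowering mean carotid pressure by 20%, from log dose–effect regression; dihydralazine as reference.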

For assay [4], the system named is Rattus norvegicus. As to the kind of experiment: Ex vivo inhibition of collagen-induced rat platelet aggregation after peroral administration. Conditions: po. Format: functional. An outline of the steps:
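Male Sprague-Dawley rats, 200-250 g, dosed orally, three rats per dose. Blood drawn by heart puncture under ether 1 h post-dose; platelet-rich plasma prepared by centrifugation; aggregation induced with collagen 0.02 mg/mL final, maximum rate read in Born aggregometer.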

The species entered for assay [5] is Homo sapiens. As to the kind of experiment: Relative activity (compared to acetylsalicylic acid) for in vitro inhibition of collagen-induced human platelet aggregation. Format: functional.
The species entered for assay [6] is Homo sapiens. Nature of the assay: In vitro inhibition of ADP-induced human platelet aggregation. Conditions: Homo sapiens; read-out: EC50. The assay is classed as functional. An outline of the steps: as §1
The species entered for assay [7] is Rattus norvegicus. As to the kind of experiment: Relative activity in rats based on acetylsalicylic acid. Format: functional.
Assay [8] has as its system Rattus norvegicus. As to the kind of experiment: Activity relative to dihydralazine for in vitro hypotensive activity in anesthetized rats. The note with it: in the assay text read “in vivo” for “in vitro”. Format: functional. An outline of the steps:
as §2

Assay [9] concerns Rattus norvegicus. As to the kind of experiment: In vivo hypotensive activity in anesthetized rats after intravenous administration.

The source of these data is ChEMBL document CHEMBL1122226, “6-Aryl-4,5-dihydro-3(2H)-pyridazinones. A new class of compounds with platelet aggregation inhibiting and hypotensive activities” (J Med Chem, 1983).

The term EC50 denotes the concentration needed to bring the measured effect to its halfway point.

In brackets after ≈: the same amount, converted by molar mass.

For the compound `CCC(Cl)C(=O)Nc1ccc(C2=NNC(=O)CC2C)cc1` (centres undefined), the Ratio in assay [1] was determined as 9.6. The EC50 in the assay filed under Homo sapiens [2] worked out at 0.069 µg/mL (≈ 0.224 µM); in the assay filed under Homo sapiens [6], 0.035 µg/mL (≈ 0.114 µM). This compound also registered an ED20 in the assay on Rattus norvegicus [3] of 0.65 mg/kg. In the assay on Rattus norvegicus [4], this compound gave an ED33 of 0.66 mg/kg. Besides, the Relative activity is listed as 7159 in the assay filed under Homo sapiens [5], 353 in the assay filed under Rattus norvegicus [7] and 0.52 in the assay on Rattus norvegicus [8].
As for `CCC(=O)Nc1ccc(C2=NNC(=O)CC2)cc1`, in assay [1], the Ratio is 56.3. The EC50 amounted to 0.74 µg/mL (≈ 3.02 µM) in the assay listed under Homo sapiens [2] and 0.64 µg/mL (≈ 2.61 µM) in the assay filed under Homo sapiens [6]. Also, the ED20 with Rattus norvegicus [3] came out at 0.06 mg/kg. Moreover, the ED33 in the assay with Rattus norvegicus [4] was determined as 41.6 mg/kg. In addition, the Relative activity turned out to be 668 in the assay listed under Homo sapiens [5], 5.6 in the assay filed under Rattus norvegicus [7] and 5.63 in the assay with Rattus norvegicus [8].
For the compound `O=C1CCC(c2ccc(NC(=O)CCl)cc2)=NN1`, the Ratio in [1] was 62.8. The compound also came in with an ED20 in the assay on Rattus norvegicus [3] of 0.37 mg/kg. This compound also had an ED33 with Rattus norvegicus [4] of 15.7 mg/kg. Moreover, the Relative activity in the assay filed under Homo sapiens [5] came to 1976; in the assay filed under Rattus norvegicus [7] it was 14.8; in the assay with Rattus norvegicus [8], 0.91. Also, the EC50 in the assay filed under Homo sapiens [6] is 0.39 µg/mL (≈ 1.47 µM).
As to `CC(Cl)C(=O)Nc1ccc(C2=NNC(=O)CC2)cc1` (centres undefined), the Ratio in assay [1] is 82.7. The EC50 was found to be 0.28 µg/mL (≈ 1 µM) in the assay listed under Homo sapiens [2] and 0.45 µg/mL (≈ 1.61 µM) in the assay listed under Homo sapiens [6]. The compound also came in with an ED20 in the assay on Rattus norvegicus [3] of 0.53 mg/kg. The same compound yielded an ED33 with Rattus norvegicus [4] of 22.6 mg/kg. The Relative activity in the assay listed under Homo sapiens [5] is 1764; in the assay filed under Rattus norvegicus [7], 10.3; in the assay on Rattus norvegicus [8] it was 0.64.
With `CC1CC(=O)NN=C1c1ccc(NC(=O)CCCl)cc1` (centres undefined), the Ratio in assay [1] is 158. In the assay with Rattus norvegicus [3], this compound displayed an ED20 of 0.044 mg/kg. In the assay on Rattus norvegicus [4], the ED33 stood at 47.5 mg/kg. Also, the figures for the Relative activity in the assay listed under Homo sapiens [5], in the assay filed under Rattus norvegicus [7] and in the assay with Rattus norvegicus [8] were 1647, 4.9 and 7.68, respectively. In addition, the EC50 in the assay filed under Homo sapiens [6] came out at 0.16 µg/mL (≈ 0.545 µM).
Consider `CC(Cl)C(=O)Nc1ccc(C2=NNC(=O)CC2C)cc1` (centres undefined) [AMIPIZONE], for which, in [1], the Ratio stood at 20.3. This compound had an ED20 in the assay on Rattus norvegicus [3] of 0.0081 mg/kg. For the same compound, the ED33 with Rattus norvegicus [4] worked out at 0.63 mg/kg. For the same compound, the Relative activity in the assay listed under Homo sapiens [5] is 15936; in the assay listed under Rattus norvegicus [7] it was 370; in the assay with Rattus norvegicus [8], 41.7. Moreover, the EC50 in the assay listed under Homo sapiens [6] came to 0.099 µg/mL (≈ 0.337 µM).
`CC1CC(=O)NN=C1c1ccc(NC(=O)C(C)(C)CCl)cc1` (centres undefined): the Ratio in [1] was 10.6. In the assay on Rattus norvegicus [3], the ED20 is 0.61 mg/kg. This compound also displayed an ED33 with Rattus norvegicus [4] of 5 mg/kg. The Relative activity in the assay filed under Homo sapiens [5] was 1051; in the assay listed under Rattus norvegicus [7] it was 46.6; with Rattus norvegicus [8], 0.55. Besides, the EC50 in the assay listed under Homo sapiens [6] came out at 0.28 µg/mL (≈ 0.87 µM).
As for `O=C1CCC(c2ccc(NC(=O)CCCl)cc2)=NN1`, the Ratio in assay [1] amounted to 46.3. In addition, the EC50 turned out to be 0.9 µg/mL (≈ 3.22 µM) in the assay filed under Homo sapiens [2] and 0.98 µg/mL (≈ 3.5 µM) in the assay filed under Homo sapiens [6]. In addition, the ED20 with Rattus norvegicus [3] was greater than 1 mg/kg. In the assay on Rattus norvegicus [4], this compound returned an ED33 of 41.7 mg/kg. Further, the values for the Relative activity in the assay listed under Homo sapiens [5], in the assay listed under Rattus norvegicus [7] and in the assay with Rattus norvegicus [8] were 549, 5.6 and less than 0.34, respectively.
As to `CCCCC[C@H](O)/C=C/[C@@H]1[C@H]2C/C(=C/CCCC(=O)O)O[C@H]2C[C@H]1O` [EPOPROSTENOL], the EC50 in the assay listed under Homo sapiens [2] is 0.00165 µg/mL (≈ 0.00468 µM); in the assay listed under Homo sapiens [6], 0.0174 µg/mL (≈ 0.0494 µM). This compound had a Relative activity in the assay filed under Homo sapiens [5] of 299394. The compound also yielded an ED20 with Rattus norvegicus [9] of 0.00067 mg/kg.
